The list is not random: actives were taken first. Their share in the collection is about 3.5%.
ERAP1 inh – ERAP1 (human) enzyme inhibition | Q9NZ08 | recombinant ERAP1, Leu-AMC fluorescence, 60 min | inhibition, % at 10.7 µM | hit rate 0.15% among 340,000 | AID 652197;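 active = mean replicate inhibition of at least 30%, or all replicates individually reaching that 30% level; inactive = mean below 30% and not every replicate reaching it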;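 note: 0% = neutral control wells and 100% = L-leucinethiol positive control wells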
Target sequence (Q9NZ08 whole entry, looked up): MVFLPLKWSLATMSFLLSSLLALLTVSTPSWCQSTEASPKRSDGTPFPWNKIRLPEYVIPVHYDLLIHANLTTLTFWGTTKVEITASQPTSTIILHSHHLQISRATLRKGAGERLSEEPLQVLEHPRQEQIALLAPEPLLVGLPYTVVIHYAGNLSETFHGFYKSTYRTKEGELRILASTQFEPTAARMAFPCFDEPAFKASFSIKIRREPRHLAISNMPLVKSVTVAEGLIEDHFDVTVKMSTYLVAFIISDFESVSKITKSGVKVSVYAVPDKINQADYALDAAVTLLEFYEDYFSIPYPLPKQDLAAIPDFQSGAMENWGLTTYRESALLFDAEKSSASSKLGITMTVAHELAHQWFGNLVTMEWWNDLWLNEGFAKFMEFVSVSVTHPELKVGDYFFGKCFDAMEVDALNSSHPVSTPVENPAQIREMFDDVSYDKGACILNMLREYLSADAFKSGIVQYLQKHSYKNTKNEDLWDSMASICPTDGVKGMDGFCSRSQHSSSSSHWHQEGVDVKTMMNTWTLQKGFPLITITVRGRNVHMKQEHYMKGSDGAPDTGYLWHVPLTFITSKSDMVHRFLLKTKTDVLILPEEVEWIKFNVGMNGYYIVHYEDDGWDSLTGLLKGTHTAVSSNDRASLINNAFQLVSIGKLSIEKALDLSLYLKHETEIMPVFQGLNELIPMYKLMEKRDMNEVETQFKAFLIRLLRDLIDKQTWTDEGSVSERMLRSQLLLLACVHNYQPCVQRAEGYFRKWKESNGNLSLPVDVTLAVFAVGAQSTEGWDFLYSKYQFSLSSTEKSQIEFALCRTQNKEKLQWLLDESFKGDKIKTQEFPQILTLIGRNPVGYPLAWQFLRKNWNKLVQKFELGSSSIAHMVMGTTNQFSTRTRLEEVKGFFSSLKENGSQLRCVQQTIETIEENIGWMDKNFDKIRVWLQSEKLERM
Cneo AK release – causes C. neoformans cell lysis. lysis activity, % at 15 µM. hit rate 0.2% among 360,000. adenylate kinase release luminescence, 4 h; normalised: neutral wells 0, clomiphene wells 100;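 active = mean lysis activity across replicates of at least 80%, whatever share of replicates individually reach that level; inactive = mean lysis activity below 80%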
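Assay system: C. neoformans cells. Amount: yeast cell density of 5 × 10^6 cells/mL. Technique: AK luminescence. Buffer or medium: YPD. Times: static 4 h at 37 °C with compound, 1 h detection. Dosing: single-point compound dose. Read-out: lysis from increased AK signal.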
esBAF inh – blocks esBAF chromatin remodeling in mouse ES cells; AID 602393; Bmi1-luciferase knock-in reporter, 24 h; 100% = twice the neutral-well signal; hit rate 2% among 350,000; reporter increase, % at 12.5 µM; in the data active = activation above about 40%; inconclusive = no clear call, values can overlap the other calls;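 note: 0% = median of the plate's neutral control wells and 100% = double that signal; a rise in the Bmi1 reporter signal indicates esBAF inhibition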
HIV Env fusion – inhibitors of HIV Env-mediated cell fusion; inhibition, % at 12.3 µM; HeLa-JRFL Env/CEM21 cell fusion, luciferase; hit rate 1.1% among 360,000;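 active = mean replicate inhibition score of at least 50 and every replicate individually at or above 50; inconclusive = only one of the two criteria met; inactive = mean below 50 and not all replicates reaching 50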;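 note: 0% = plate neutral controls and 100% = maraviroc near 300 nM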
Wnt bcat act – activates Wnt/beta-catenin signaling in a reporter cell assay. activator, plate reader. activation, % at 9.35 µM. hit rate 1.2% among 300,000. AID 743398; in the data active = activation above about 30%, passing the limit was not always enough; inconclusive = no clear call, values can overlap the other calls;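 note: 0% = neutral control wells and 100% = positive control wells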
MITF act – increases MITF-driven TRPM1 promoter luciferase signal; SK-MEL-5 TRPM1-promoter luciferase, 24 h; % of positive control, neutral wells = 0; hit rate 0.75% among 300,000; AID 588334; activation, % at 12.5 µM;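 active = mean activation of at least 80% with every replicate also reaching 80%; inconclusive = mean reaches 80% but some replicate falls short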;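 note: 0% = neutral control wells and 100% = parthenolide positive control wells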
Active calls of the source: *; ? = inconclusive; . = no result shown; [ ] = dose if it differs, or a comment.

SMILES	ERAP1 inh	Cneo AK release	esBAF inh	HIV Env fusion	Wnt bcat act	MITF act
Cc1cc(C)cc(NC(=O)CSc2nnc(-c3ccccc3C)o2)c1	.	0.6	17.7	-184.7	.	27.5
CCOC(=O)c1sc2nc3c(SCCC(=O)O)cc(C(=O)c4cc(OC)ccc4O)cn3c(=O)c2c1C	-2.6	.	.	71.8*	18.8	-12.5
Cc1noc(C)c1NC(=O)Nc1ccc2c(c1)CC(=O)N([C@H](C)CO)C[C@@H](C)[C@@H](CN(C)C(=O)Nc1ccccc1)O2	4.7	6.0	-1.1	14.8[16.7 µM]	.	.
COc1ccc(CN(C)C(C)C(=O)Nc2ccc(S(=O)(=O)N3CCCCC3)cc2)c(OC)c1 (centres undefined)	-1.1	4.4	-6.9	21.0	-5.5	-12.7
COC(=O)C1CCN(C(=O)/C=C/c2ccc(OC)cc2)CC1	.	-3.0	-5.6	-157.5	56.7*	24.9
COc1ccc(CNS(=O)(=O)c2ccc3c(c2)CC(C)N3C(=O)C2CC2)cc1 (centres undefined)	-1.4	-0.7	-9.3	6.2	-3.5	-5.3
COc1ccc(CNc2ccc(C)c(C)c2)cc1	2.2	.	.	4.4	-1.5	15.2
CCc1sc(C(=O)N2CCc3ccccc32)cc1C	15.5	.	.	-178.0	39.2*	63.6
CN(CCC1CCCCO1)C(=O)CCc1nnc(C2CCCCC2)o1 (centres undefined)	-2.1	.	54.8*	-3.9	21.0	38.1
Clc1ccc(OCc2noc(-c3ccsc3)n2)c(Cl)c1	2.9	.	64.0*	-202.2	64.7*	.
COCCNC(=O)C[C@@H]1CC[C@H]2[C@@H](COC[C@H](O)CN2C(=O)Nc2ccccc2OC)O1	-0.2	-0.3	-11.4	.	.	.
CN1C(=O)c2cc(NC(=O)c3ccc(F)c(F)c3)ccc2OC[C@H]2O[C@@H](CC(=O)N3CCOCC3)CC[C@H]21	-3.1	42.7	2.0	0.0[16.7 µM]	.	.
Cc1nc(NC(=O)c2oc3ccccc3c2C)sc1C(=O)N(C)C	.	8.6	61.7*	-34.0	16.9	56.8
O=C(N[C@H]1CC[C@H](CCn2cc(-c3ccccn3)nn2)O[C@H]1CO)c1ccc(F)cc1	1.8	83.1*	-1.3	50.0[16.7 µM]	.	.
Cc1ccc(N(Cc2cc(=O)[nH]c3ccccc23)C(=O)CCl)c(C)c1	-3.9	.	.	55.4*	-3.2	-61.4
CCCc1ccc(-c2cc(C(=O)NCCc3ccc(S(N)(=O)=O)cc3)c3ccccc3n2)cc1	.	.	32.3	-359.4	.	105.7*
CCCN1[C@@H]2c3cccc(=O)n3C[C@H]1[C@H](CO)[C@H]2C(=O)Nc1ccccc1	-0.2	-1.7	-1.3	.	.	.
CC(=O)Nc1ccc(-c2csc(Nc3ncccn3)n2)cc1	1.4	.	20.1	-17.1	33.2*	58.1
CNc1ccccc1C(C)(C)c1cc(-c2ccc(F)cc2)no1	.	.	.	65.6*	.	-14.8
O=C(C1CCN(S(=O)(=O)c2ccccc2)CC1)N1CCN(c2ccccc2)CC1	-0.1	-0.2	.	60.7*	2.1	7.1
Cc1cc(NC(=O)c2cc3cccc([N+](=O)[O-])c3[nH]2)ccc1F	-1.5	-2.6	83.6*	-122.2	41.0*	53.3
CO[C@@H]1CN(C)C(=O)c2cc(NS(=O)(=O)CC(F)(F)F)ccc2OC[C@H](C)N(CC2CCCCC2)C[C@@H]1C	.	-1.1	-14.8	-3.2[16.7 µM]	.	.
Cc1nc2ccc(NC(=O)c3ccc(Cl)c(S(=O)(=O)N(C)c4ccccc4)c3)cc2s1	.	-9.6	1.9	73.6*	-15.0	-51.4
C[C@H](CO)N1C[C@H](C)[C@@H](CN(C)S(=O)(=O)c2ccc(C#N)cc2)OCc2ccccc2-c2ccccc2C1=O	3.1	-0.4	-0.1	.	.	.
C(=NOCCc1ccccc1)c1ccncc1	2.1	0.3	48.7*	0.9	0.0	90.7*
SMILES	ERAP1 inh	Cneo AK release	esBAF inh	HIV Env fusion	Wnt bcat act	MITF act
CCOc1ccc(CCN2C(=S)N([C@@H](Cc3ccc(O)cc3)CN3CCCC3CN3C(=S)NC[C@@H]3Cc3ccc(O)cc3)C[C@@H]2CC(C)C)cc1 (some centres undefined)	-1.8	4.7	-1.0	-91.3	-24.3	-28.5
COc1ccccc1N1CCN(c2nc(C)nc3c2oc2ccccc23)CC1	.	11.0	-8.1	63.4*	.	-35.2
COc1ccc(S(=O)(=O)Nc2cccc(S(=O)(=O)N3CCCCCC3)c2)cc1	.	-1.0	.	.	-0.1	-1.5
Cc1ccc(-c2nc3ccsc3c(=O)o2)cc1	.	-9.7	.	-178.7	50.2*	-5.9
O=c1c2ccccc2ncn1C1CCCCC1	.	-1.1	7.9	-40.8	.	8.2
COc1ccc(-c2csc(N(C)C(=O)c3cccs3)n2)cc1	-1.3	1.0	?	-63.8	38.1*	96.6*

Screens (PubChem BioAssay)
